Source: ChEMBL document CHEMBL4251702, “Potential Antimicrobial Isopropanol-Conjugated Carbazole Azoles as Dual Targeting Inhibitors of Enterococcus faecalis” (ACS Med Chem Lett, 2018)
Values after ≈ are worked out from the molar mass of the structure shown. Active and inactive are the calls of the source. The calls are words filed in the database; no cut-off is given here.

Experiments:
Pseudomonas aeruginosa [1] = assay: Antimicrobial activity against Pseudomonas aeruginosa ATCC 27853 after 24 hrs by two-fold serial dilution method; format: functional
Escherichia coli [2] = assay: Antimicrobial activity against Escherichia coli ATCC 25922 after 24 hrs by two-fold serial dilution method; format: functional, organism-based
Staphylococcus aureus [3] = assay: Antimicrobial activity against Staphylococcus aureus after 24 hrs by two-fold serial dilution method; format: functional, organism-based
Enterococcus faecalis [4] = assay: Antimicrobial activity against Enterococcus faecalis after 24 hrs by two-fold serial dilution method; format: functional
Escherichia coli [5] = assay: Antimicrobial activity against Escherichia coli after 24 hrs by two-fold serial dilution method; format: functional, organism-based
Pseudomonas aeruginosa [6] = assay: Antimicrobial activity against Pseudomonas aeruginosa after 24 hrs by two-fold serial dilution method; format: functional, organism-based
Staphylococcus aureus [7] = assay: Antimicrobial activity against Staphylococcus aureus ATCC 25923 after 24 hrs by two-fold serial dilution method; format: functional, organism-based
Acinetobacter baumannii [8] = assay: Antimicrobial activity against Acinetobacter baumannii after 24 hrs by two-fold serial dilution method; format: functional, organism-based
Klebsiella pneumoniae [9] = assay: Antimicrobial activity against Klebsiella pneumoniae after 24 hrs by two-fold serial dilution method; format: functional, organism-based
Staphylococcus aureus [10] = assay: Antimicrobial activity against Staphylococcus aureus ATCC 29213 after 24 hrs by two-fold serial dilution method; format: functional, organism-based
Staphylococcus aureus [11] = assay: Antimicrobial activity against methicillin-resistant Staphylococcus aureus after 24 hrs by two-fold serial dilution method; format: functional, organism-based
Enterococcus faecalis [12] = assay: Antimicrobial activity against Enterococcus faecalis assessed as ratio of MIC after and before […] measured at 24 hrs interval for 16 days by two-fold serial dilution method; format: functional
Aspergillus fumigatus = assay: Antifungal activity against Aspergillus fumigatus after 24 hrs by two-fold serial dilution method; format: functional
Candida parapsilosis = assay: Antifungal activity against Candida parapsilosis ATCC 22019 after 24 hrs by two-fold serial dilution method; format: functional
Staphylococcus aureus [13] = assay: Antimicrobial activity against Staphylococcus aureus ATCC 29213 after 24 hrs under pH 4 to 11 by two-fold serial dilution method; format: functional, organism-based
Escherichia coli [14] = assay: Antimicrobial activity against Escherichia coli ATCC 25922 after 24 hrs under pH 4 to 11 by two-fold serial dilution method; format: functional, organism-based
[15] = Solubility of the compound in water; format: physicochemical; details: buffer
Acinetobacter baumannii [16] = assay: Antimicrobial activity against Acinetobacter baumannii after 24 hrs under pH 4 to 11 by two-fold serial dilution method; format: functional, organism-based
Pseudomonas aeruginosa [17] = assay: Antimicrobial activity against Pseudomonas aeruginosa after 24 hrs under pH 4 to 11 by two-fold serial dilution method; format: functional, organism-based
Enterococcus faecalis [18] = assay: Antimicrobial activity against Enterococcus faecalis after 24 hrs under pH 4 to 11 by two-fold serial dilution method; format: functional, organism-based
Escherichia coli [19] = assay: Antimicrobial activity against Escherichia coli after 24 hrs under pH 4 to 11 by two-fold serial dilution method; format: functional, organism-based
Staphylococcus aureus [20] = assay: Antimicrobial activity against Staphylococcus aureus ATCC 25923 after 24 hrs under pH 4 to 11 by two-fold serial dilution method; format: functional, organism-based
Klebsiella pneumoniae [21] = assay: Antimicrobial activity against Klebsiella pneumoniae after 24 hrs under pH 4 to 11 by two-fold serial dilution method; format: functional, organism-based
Pseudomonas aeruginosa [22] = assay: Antimicrobial activity against Pseudomonas aeruginosa ATCC 27853 after 24 hrs under pH 4 to 11 by two-fold serial dilution method; format: functional, organism-based
Staphylococcus aureus [23] = assay: Antimicrobial activity against methicillin-resistant Staphylococcus aureus after 24 hrs under pH 4 to 11 by two-fold serial dilution method; format: functional, organism-based
Staphylococcus aureus [24] = assay: Antimicrobial activity against Staphylococcus aureus after 24 hrs under pH 4 to 11 by two-fold serial dilution method; format: functional, organism-based
Enterococcus faecalis [25] = assay: Induction of membrane disruption in Enterococcus faecalis at 12 times MIC measured every 10 mins for 60 mins by propidium iodide staining based fluorescence assay; format: functional, organism-based
Summary of the method: (§1)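 Membrane permeabilization was tracked by propidium iodide, which enters compromised cells and fluoresces on binding DNA. Fluorescence of bacteria with compound plus PI was recorded over 60 min, against two control groups. Strains were E. faecalis and E. coli ATCC 25922.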

Enterococcus faecalis [26] = assay: Bactericidal activity against Enterococcus faecalis assessed as log reduction in bacterial colonies at 4 times MIC measured within 1 hr by time-kill assay; format: functional
Summary of the method: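 Viable counts of E. faecalis were expressed as log CFU/mL and followed over the first hour of exposure at 4 × MIC. A positive-control drug was run alongside.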

DNA [27] = assay: Binding affinity to Enterococcus faecalis DNA assessed as DNA intercalation by UV-vis absorption spectrophotometric method; format: nucleic-acid assay
Summary of the method: (§2)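 Genomic DNA was isolated from drug-resistant E. faecalis strains and examined in vitro with the compound by UV–vis absorption and by neutral red fluorescence spectroscopy.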

Enterococcus faecalis [28] = assay: Antimicrobial activity against Enterococcus faecalis after 11 passages measured at 24 hrs interval for 16 days by two-fold serial dilution method; format: functional
Escherichia coli [29] = assay: Induction of membrane disruption in Escherichia coli ATCC 25922 at 12 times MIC measured every 10 mins for 60 mins by propidium iodide staining based fluorescence assay; format: functional, organism-based; summary of the method: as §1
DNA [30] = assay: Binding affinity to Enterococcus faecalis DNA assessed as DNA intercalation by neutral red dye based spectrofluorimetric method; format: nucleic-acid assay; summary of the method: as §2
[31] = Cytotoxicity against mouse RAW264.7 cells assessed as cell viability at 128 ug/ml after 24 hrs by MTT assay relative to control; format: cell-based; details: read-out: Activity
Summary of the method: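 Normal mouse macrophage RAW264.7 cells were exposed to the compound up to 128 μg/mL for 24 h, and viability was read by MTT. Each bar is the mean of three parallels, with error bars of one standard deviation.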

Structure (SMILES) | Activity (Escherichia coli [2]) | Activity (Staphylococcus aureus [3]) | Activity (Enterococcus faecalis [4]) | Activity (Escherichia coli [5]) | Activity (Pseudomonas aeruginosa [1]) | Activity (Pseudomonas aeruginosa [6]) | Activity (Staphylococcus aureus [7]) | Activity (Acinetobacter baumannii [8]) | Activity (Klebsiella pneumoniae [9]) | Activity (Staphylococcus aureus [10]) | Activity (Staphylococcus aureus [11]) | other results
Cc1ncc([N+](=O)[O-])n1CC(O)Cn1c2ccc(Br)cc2c2cc(Br)ccc21 (centres undefined) | – | – | – | – | – | – | – | – | – | – | – | MIC (Pseudomonas aeruginosa [1]; ATCC 27853, 24 h): 32 µg/mL (≈ 63 µM)
OC(Cn1cncn1)Cn1c2ccccc2c2cc(I)ccc21 (centres undefined) | Active | Active | Active | Active | Active | Active | Active | Active | Active | Active | Active | –
OC(Cn1cncn1)Cn1c2ccccc2c2cc(Br)ccc21 (centres undefined) | Active | Active | Active | Active | Active | Active | Active | Active | Active | Active | Active | –
Cc1nccn1CC(O)Cn1c2ccccc2c2ccccc21 (centres undefined) | Active | Active | Active | Active | Active | Active | Active | Active | Active | Active | Active | –
CCn1cc(C(=O)O)c(=O)c2cc(F)c(N3CCNCC3)cc21 [NORFLOXACIN] | Active | – | Active | – | – | – | – | – | – | Active | – | Ratio (Enterococcus faecalis [12]): 16
CC(C)(C)c1ccc2c(c1)c1cc(C(C)(C)C)ccc1n2CC(O)Cn1cncn1 (centres undefined) | Active | Active | Active | Active | Active | Active | Active | Active | Active | Active | Active | –
OC(Cn1ccnc1-c1ccccc1)Cn1c2ccccc2c2ccccc21 (centres undefined) | inactive | inactive | inactive | inactive | inactive | inactive | inactive | inactive | inactive | inactive | inactive | –
OC(Cn1cncn1)(Cn1cncn1)c1ccc(F)cc1F | – | – | – | – | – | – | – | – | – | – | – | Activity (Aspergillus fumigatus): Active; Activity (Candida parapsilosis): Active
Cc1ncc([N+](=O)[O-])n1CC(O)Cn1c2ccccc2c2ccccc21 (centres undefined) | Active | Active | Active | Active | Active | Active | Active | Active | Active | Active | Active | Activity (Staphylococcus aureus [13]): Active; Activity (Escherichia coli [14]): Active; solubility [15]: Soluble; Activity (Acinetobacter baumannii [16]): Active; Activity (Pseudomonas aeruginosa [17]): Active; Activity (Enterococcus faecalis [18]): Active; Activity (Escherichia coli [19]): Active; Activity (Staphylococcus aureus [20]): Active; Activity (Klebsiella pneumoniae [21]): Active; Activity (Pseudomonas aeruginosa [22]): Active; Activity (Staphylococcus aureus [23]): Active; Activity (Staphylococcus aureus [24]): Active
OC(Cn1cncn1)Cn1c2ccccc2c2ccc(Br)cc21 (centres undefined) | Active | Active | Active | Active | Active | Active | Active | Active | Active | Active | Active | –
OC(Cn1cncn1)Cn1c2ccc(Br)cc2c2cc(Br)ccc21 (centres undefined) | Active | Active | Active | Active | Active | Active | Active | Active | Active | Active | Active | –
OC(Cn1cncn1)Cn1c2ccccc2c2ccccc21 (centres undefined) | Active | Active | Active | Active | Active | Active | Active | Active | Active | Active | Active | –
O=[N+]([O-])c1cn(CC(O)Cn2c3ccccc3c3ccccc32)cn1 (centres undefined) | Active | Active | Active | Active | Active | Active | Active | Active | Active | Active | Active | –
OC(Cn1cncn1)Cn1c2ccc(Cl)cc2c2cc(Cl)ccc21 (centres undefined) | Active | Active | – | Active | Active | Active | Active | Active | Active | Active | Active | Activity (Enterococcus faecalis [25]): Active; Activity (Enterococcus faecalis [26]): >3 log10CFU/ml; MIC (Enterococcus faecalis [4]): 2 µg/mL (≈ 5.54 µM); Activity (DNA [27]): Active; MIC (Aspergillus fumigatus): 32 µg/mL (≈ 88.6 µM); MIC (Enterococcus faecalis [28]): 2 to 8 µg/mL (≈ 5.54 to 22.1 µM); Activity (Escherichia coli [29]): Active; MIC (Candida parapsilosis; Lodderomyces parapsilosis, ATCC 22019, 24 h): 4 µg/mL (≈ 11.1 µM); Activity (DNA [30]): Active; viability at 24 h, 128 ug/ml [31]: > 80%
